Test results reported in the RNAGym collection of RNA variant scans (doi:10.1126/science.aae0568).
This sample holds only a part of the variants without activity.

B1: tRNA (parent)
chain: GUUCCGUUGGCGUAAUGGUAACGCGUCUCCCUCCUAAGGAGAAGACUGCGGGUUCGAGUCCCGUACGGAACG

Variants of: B1
Experiment: yeast fitness relative to wild type (ratio to wild type); higher = fitter; tRNA-Arg(CCU), competitive growth, 37 C, YPD
Outline: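 Gene amplicons from the start population and from each of six end populations were read by 100-nucleotide paired-end sequencing. Those end populations came from pooled Saccharomyces cerevisiae strains carrying tRNA-Arg(CCU) gene variants at the native locus, competed in YPD at 37°C for 24 hours. Fitness relative to wild type was worked out from changes in genotype frequencies. Genotypes needed ≥ 100 starting reads, and estimates < 0.5 were set to 0.5.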

Variant | yeast fitness
U26A C27U G41A A65G | 0.534
U26A C29G G58A A70C | 0.631
U26A C30A A36U G52A G58A | ≤ 0.5
U26A C30A A65C | 0.511
U26A C30A C34A G48C G68U | ≤ 0.5
U26A C30A C62U | 0.585
U26A C30G C33U | 0.604
U26A C30G G38C A42U G58C | 0.759
U26A C30U | 0.787
U26A C30U A37U | ≤ 0.5
U26A C30U U54A | ≤ 0.5
U26A C31A | 0.803
U26A C31A A37U A43U | ≤ 0.5
U26A C31G A36C G41A C55G | ≤ 0.5
U26A C31G A36U A65U | 0.681
U26A C31G A36U U54C C55G | ≤ 0.5
U26A C31G C62U | 0.647
U26A C31U | 0.999
U26A C31U G68A | 0.716
U26A C33A A37G | 0.581
U26A C34G | 0.618
U26A C34G A45G | 0.517
U26A C34G A57U C62U | 0.582
U26A C34U C49G C66A | ≤ 0.5

Variant | yeast fitness
U26A C34U C62A | ≤ 0.5
U26A C34U G50A A69U | ≤ 0.5
U26A C34U U47G U64A | ≤ 0.5
U26A C46U | 0.874
U26A C46U A65C | 0.631
U26A C49A | 0.637
U26A C49G A69C | 0.6
U26A C49G A70C | 0.574
U26A C49G C61A | ≤ 0.5
U26A C49U A65C | 0.742
U26A C49U A65G | ≤ 0.5
U26A C49U C60U A69G | ≤ 0.5
U26A C49U C61G | ≤ 0.5
U26A C49U G52C | ≤ 0.5
U26A C49U G58A | ≤ 0.5
U26A C55A A57U | ≤ 0.5
U26A C55G | 0.571
U26A C60G | 0.691
U26A C61A | 0.656
U26A C61U | 0.817
U26A C62G | 0.69
U26A C62U | 0.934
U26A C62U G67A | 0.648
U26A C66A A69C | ≤ 0.5

Variant | yeast fitness
U26A G38C A45U C55U | ≤ 0.5
U26A G38C U47G | ≤ 0.5
U26A G38C U47G G58A | ≤ 0.5
U26A G39C | 0.751
U26A G39C G48A C60G | ≤ 0.5
U26A G41A | 0.818
U26A G41A C66A | ≤ 0.5
U26A G41C C66A A70C | 0.663
U26A G41U C55U | ≤ 0.5
U26A G44C | 0.886
U26A G44C A65G | 0.573
U26A G44C C62A | 0.598
U26A G44C C62U | 0.622
U26A G44C G67U | 0.593
U26A G44C G68C | 0.563
U26A G48A C49G | 0.552
U26A G52A A70U | ≤ 0.5
U26A G58A | 0.928
U26A G63A | 0.86
U26A G63C | 0.683
U26A G67C | 0.829
U26A G67U | 0.632
U26A G68A | 0.779
U26A G68C | 0.82

Variant | yeast fitness
U26A U28A C31U C55U C66G | ≤ 0.5
U26A U28A C31U G51A | ≤ 0.5
U26A U28A C31U G67A | ≤ 0.5
U26A U28C C30G A37C | ≤ 0.5
U26A U32A | 0.805
U26A U32C | 0.936
U26A U32C A57C C62U | ≤ 0.5
U26A U32C A57C G67A A69U | ≤ 0.5
U26A U32C C49G | 0.575
U26A U35A G48C | ≤ 0.5
U26A U35C A45U | 0.746
U26A U35C A45U A65C | ≤ 0.5
U26A U35G A37U G56C A65G | ≤ 0.5
U26A U47C | 0.994
U26A U47G | 0.661
U26A U47G C49G A69C | ≤ 0.5
U26A U47G U54C | ≤ 0.5
U26A U53A | 0.557
U26A U53G | 0.704
U26A U54A A70U | 0.69
U26A U54C | 0.817
U26A U54G | 0.531
U26A U59A | 0.822
U26A U64C | 0.856

Variant | yeast fitness
U26C | 0.988
U26C A36C A65U G68A | ≤ 0.5
U26C A36C G56C | 0.633
U26C A36C U64A A70C | ≤ 0.5
U26C A36G | 0.856
U26C A36U A40U | 0.603
U26C A37C A40C A57C U64G | 0.614
U26C A37C A40U A57C U64G | ≤ 0.5
U26C A37G | 0.634
U26C A37G A69U | 0.665
U26C A37G C60A | ≤ 0.5
U26C A37U A57G | 0.658
U26C A37U U54A | ≤ 0.5
U26C A40C | 0.941
U26C A40C A43G G44A | ≤ 0.5
U26C A40G A57C | 0.56
U26C A40U | 0.846
U26C A40U C60U A69C | 0.535
U26C A42C A70C | 0.757
U26C A43U | 0.884
U26C A43U G48C C60G | ≤ 0.5
U26C A45U | 0.716
U26C A45U U53A U59A | 0.512
U26C A57C | 0.611

Variant | yeast fitness
U26C A65C | 0.819
U26C A65G | 0.932
U26C A65U | 0.896
U26C A69U | 0.906
U26C A70C | 0.797
U26C A70U | 0.926
U26C C27A C34U G41A | ≤ 0.5
U26C C27G | 0.588
U26C C27G C34U A37U A43G A45G | ≤ 0.5
U26C C27G C34U A37U A43G A45G A57G | ≤ 0.5
U26C C27G C60U | ≤ 0.5
U26C C27G G68C | ≤ 0.5
U26C C27U | 1.02
U26C C27U A36G | 0.72
U26C C27U G67C | 0.713
U26C C29A | 0.664
U26C C29A C30A A45U | 0.582
U26C C29A C34A | ≤ 0.5
U26C C29G | 0.735
U26C C29G A65G C66G G68C | ≤ 0.5
U26C C29G A69U | 0.572
U26C C29G C49U | ≤ 0.5
U26C C29G C49U A69U | 0.588
U26C C29G G68C | 0.558

Variant | yeast fitness
U26C C29G U35C | ≤ 0.5
U26C C29U | 0.869
U26C C29U G63A | 0.672
U26C C30A | 0.815
U26C C30G | 0.651
U26C C30G C61U A70G | 0.689
U26C C30G G41A G56A C60G C62U G68A | ≤ 0.5
U26C C30G G41A U64C | ≤ 0.5
U26C C30G U64C | 0.703
U26C C30U C60A | ≤ 0.5
U26C C30U U47A G67U | ≤ 0.5
U26C C31A G38C | 0.529
U26C C31G A43C | 0.78
U26C C31U C46A G48C A57U | 0.649
U26C C31U C49U C66G | ≤ 0.5
U26C C33A A40U | 0.668
U26C C33G | 0.632
U26C C33G A42C | 0.537
U26C C33G A42C G67C | ≤ 0.5
U26C C33G U54C | ≤ 0.5
U26C C33U | 0.676
U26C C33U C55U C60U | ≤ 0.5
U26C C34A | 0.817
